From ChEMBL document CHEMBL1126561, “Synthesis and biological evaluation of N4-substituted imidazo- and v-triazolo[4,5-d]pyridazine nucleosides” (J Med Chem, 1993) come the findings set out here.

One may read the Inhibition as the drop in the measured response relative to a control, in per cent. Usually inhibition stands for the relative decrease from the control value, in per cent. High values mean a strong effect, low ones a weak effect.

In brackets after ≈: the same amount, converted by molar mass.

For experiment [1], the species on record is Homo sapiens. Nature of the experiment: Evaluated for inhibition of adenosine accumulation in human erythrocytes at the concentration of 10 uM of compound. In kind it is functional. In short, it runs like this: (§1)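 Inhibitor-stop assay of human erythrocytes (10% suspension, v/v) at room temperature. Analogue (up to 10 μM) was preincubated with triplicate cell aliquots for 10 min, then [8-¹⁴C]adenosine was added (final 10 μM). Uptake was stopped after 0.5 s with ice-cold 750 μM dilazep and centrifugation through oil. Cell radioactivity was counted, corrected for extracellular trapping.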

The subject of experiment [2] is B16. Briefly: Compound was tested in vitro for growth inhibitory activity against B16 melanoma cell line. In kind it is functional. To be noted: Mus musculus, read-out: ID50 (the source's name). In short, it runs like this: (§2)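 B16 melanoma cells in RPMI-1640 with 15% heat-inactivated FBS and antibiotics, seeded at 2-3 × 10³ cells/well on day 0. Graded analogue (12 concentrations) added day 1, then 3 days at 37 °C. MTT 4 h, formazan dissolved in acidic isopropanol, absorbance read. ID50 from curve fit, eight determinations per concentration.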

The species named for experiment [3] is Homo sapiens. Nature of the experiment: Compound was tested for the inhibition of adenosine transport into human erythrocytes. In kind it is functional. In short, it runs like this: as §1
For experiment [4], the target named is T1, Adenosine deaminase (Bos taurus) (UniProt P56658).
T1 sequence (whole entry): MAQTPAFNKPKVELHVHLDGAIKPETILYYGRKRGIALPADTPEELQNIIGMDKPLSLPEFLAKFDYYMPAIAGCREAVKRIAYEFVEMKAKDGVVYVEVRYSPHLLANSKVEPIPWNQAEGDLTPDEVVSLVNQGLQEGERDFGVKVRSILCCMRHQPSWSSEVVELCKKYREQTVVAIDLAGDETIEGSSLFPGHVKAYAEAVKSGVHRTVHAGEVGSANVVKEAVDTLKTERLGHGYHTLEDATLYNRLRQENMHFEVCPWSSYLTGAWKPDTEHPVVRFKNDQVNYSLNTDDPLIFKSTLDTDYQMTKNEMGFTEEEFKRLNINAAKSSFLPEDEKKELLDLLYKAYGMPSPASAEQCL
Nature of the experiment: Tested for percentage inhibition against adenosine deaminase at the concentration 100 uM. In short, it runs like this:
(§3)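 Calf intestinal mucosa ADA (0.003 unit) in 1 mL of 50 mM potassium phosphate, pH 7.4, at 30 °C. Substrate was 25 μM adenosine, about Km. Analogue tested at 100 μM, reported as percent inhibition.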

The target of experiment [5] is T1, Adenosine deaminase (Bos taurus). Nature of the experiment: Tested for inhibition against calf intestinal mucosa adenosine deaminase (ADA). In kind it is tissue-based. To be noted: concentration not given here. In short, it runs like this: as §3
Experiment [6] has as its system B16. Nature of the experiment: Tested in vitro inhibitory activity against murine B16 melanoma cells line. The following applies: Mus musculus, read-out: ID50 (the source's name). Format: functional. In short, it runs like this: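 B16 cells maintained in RPMI-1640 with 15% heat-inactivated FBS and antibiotics (doubling time 21 h); 2-3 × 10^3 cells seeded day 0, graded analogue concentrations added day 1, 3 days at 37 °C. MTT 4 h, formazan solubilized in acidic isopropanol, absorbance read; ID50 from curve fit of 12 concentrations, eight determinations each.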

The test system of experiment [7] is L1210 (1565). Nature of the experiment: Tested in vitro inhibitory activity against murine L 1210 leukemia cells line. In kind it is functional. To be noted: Mus musculus, read-out: ID50 (the source's name). In short, it runs like this:
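L1210 cells in RPMI-1640 with 10% heat-inactivated FBS plus mercaptoethanol (doubling time 12 h); 1 × 10^3 cells seeded day 0, graded analogue concentrations added day 1, cultured 3 days at 37 °C. Growth read by MTT reduction (4 h), formazan in acidic isopropanol; ID50 fitted from 12 concentrations × eight determinations.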

Experiment [8] has as its system B16. Briefly: Compound was tested in vitro for growth inhibitory activity against murine B16 melanoma cell line. Format: functional. To be noted: Mus musculus, read-out: ID50 (the source's name). In short, it runs like this: as §2
Experiment [9] concerns L1210 (1565). Nature of the experiment: Compound was tested in vitro for growth inhibitory activity against murine L1210 leukemia cell line. Format: functional. To be noted: Mus musculus, read-out: ID50 (the source's name). In short, it runs like this:
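Murine L1210 cells in RPMI-1640 with 10% heat-inactivated FBS and mercaptoethanol, seeded at 1 × 10³ cells/well on day 0. Graded analogue (12 concentrations) added day 1, then 3 days at 37 °C. MTT 4 h, formazan dissolved in acidic isopropanol, absorbance read. ID50 from curve fit, eight determinations per concentration.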

In the experiment filed under Homo sapiens [1], `OC[C@H]1OC(n2cnc3c(NCc4ccccc4)nncc32)[C@H](O)[C@@H]1O` (stereo partly specified) yielded an Inhibition of 45%.
As for `OC[C@H]1OC(n2nnc3c(NCc4ccccc4)nncc32)[C@H](O)[C@@H]1O` (stereo partly specified), the IC50 in the experiment on B16 [2] is 35.8 µg/mL (≈ 99.9 µM). Besides, the Inhibition in the experiment filed under Homo sapiens [3] turned out to be 34%.
With `Nc1nncc2c1ncn2[C@@H]1O[C@H](CO)[C@@H](O)[C@H]1O`, the inhibition in [4] is 15%.
For `Nc1nncc2c1nnn2C1O[C@H](CO)[C@@H](O)[C@H]1O` (stereo partly specified), in experiment [5], the inhibition was determined as 7%.
Regarding `Nc1ccn([C@@H]2O[C@H](CO)[C@@H](O)[C@@H]2O)c(=O)n1` [CYTARABINE], the IC50 in the experiment on B16 [6] and with L1210 (1565) [7] was under 0.1 µg/mL each time.
For the molecule `O=c1[nH]cc(F)c(=O)[nH]1` [FLUOROURACIL], the IC50 with B16 [6] and in the experiment with L1210 (1565) [7] was under 0.1 µg/mL each time.
Regarding `CN(Cc1cnc2nc(N)nc(N)c2n1)c1ccc(C(=O)N[C@@H](CCC(=O)O)C(=O)O)cc1` [METHOTREXATE], the IC50 in the experiment on B16 [8] and in the experiment with L1210 (1565) [9] was under 0.1 µg/mL throughout.
